Measured values from ChEMBL document CHEMBL3272208, “(Vinylaryloxy)acetic acids. A new class of diuretic agents. 3. ((2-Nitro-1-alkenyl)aryloxy)acetic acids” (1976).

Columns and labels:
Canis familiaris [1] = experiment: Diuretic activity in mongrel dog assessed as chloride level in excreted urine at 5 mg/kg, po measured for 6 hrs (reference value: 2 mequivalents); type: functional, Canis lupus familiaris
Canis familiaris [2] = experiment: Diuretic activity in mongrel dog assessed as sodium level in excreted urine at 5 mg/kg, po measured for 6 hrs (reference value: 2 mequivalents); type: functional, Canis lupus familiaris
Canis familiaris [3] = experiment: Diuretic activity in mongrel dog assessed as volume of excreted urine at 1 mg/kg, iv measured between 15 to 45 mins after dosage (reference value: 1 to 4 ml/min); type: functional, Canis lupus familiaris
In short: (§1)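 Compounds were given iv to dogs as Na salts in H2O. […] The baseline is the mean of two 15-min periods before dosing. The response is the mean of two consecutive 15-min periods of maximal Na+ excretion, usually 15–45 min post-dose. Na+, K+ and Cl- are in μequiv/min and urine volume in ml/min, reported as control/drug.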

Canis familiaris [4] = experiment: Diuretic activity in mongrel dog assessed as volume of excreted urine at 5 mg/kg, po measured for 6 hrs (RVb = 180 ml)
Canis familiaris [5] = experiment: Diuretic activity in mongrel dog assessed as chloride level in excreted urine at 10 mg/kg, iv measured between 15 to 45 mins after dosage (reference value: 3 to 64 uequiv/min); type: functional, Canis lupus familiaris
In short: (§2)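 Compounds were given iv to dogs as Na salts in H2O. The baseline is the mean of two 15-min periods before dosing. The response is the mean of two consecutive 15-min periods of maximal Na+ excretion, usually 15–45 min post-dose. Na+, K+ and Cl- are in μequiv/min and urine volume in ml/min, reported as control/drug.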

Canis familiaris [6] = experiment: Diuretic activity in mongrel dog assessed as volume of excreted urine at 10 mg/kg, iv measured between 15 to 45 mins after dosage (reference value: 1 to 4 ml/min); type: functional, Canis lupus familiaris; in short: as §1
Canis familiaris [7] = experiment: Diuretic activity in mongrel dog assessed as chloride level in excreted urine at 1 mg/kg, iv measured between 15 to 45 mins after dosage (reference value: 1 to 70 uequiv/min); type: functional, Canis lupus familiaris; in short: as §2
Canis familiaris [8] = experiment: Diuretic activity in mongrel dog assessed as potassium level in excreted urine at 1 mg/kg, iv measured between 15 to 45 mins after dosage (reference value: 6 to 47 uequiv/min); type: functional, Canis lupus familiaris; in short: as §1
Canis familiaris [9] = experiment: Diuretic activity in mongrel dog assessed as sodium level in excreted urine at 1 mg/kg, iv measured […] after dosage (reference value: 3 to 95 uequiv/min); type: functional, Canis lupus familiaris; in short: as §2
Canis familiaris [10] = experiment: Diuretic activity in mongrel dog assessed as potassium level in excreted urine at 10 mg/kg, iv measured between 15 to 45 mins after dosage (reference value: 7 to 63 uequiv/min); type: functional, Canis lupus familiaris; in short: as §1
Canis familiaris [11] = experiment: Diuretic activity in mongrel dog assessed as potassium level in excreted urine at 5 mg/kg, po measured for 6 hrs (reference value: 1 mequivalents); type: functional, Canis lupus familiaris
Canis familiaris [12] = experiment: Diuretic activity in mongrel dog assessed as sodium level in excreted urine at 10 mg/kg, iv measured […] after dosage (reference value: 5 to 66 uequiv/min); type: functional, Canis lupus familiaris; in short: as §1
Canis familiaris [13] = experiment: Diuretic activity in mongrel dog assessed as sodium level in excreted urine at 1 mg/kg, po measured for 6 hrs (reference value: 2 mequivalents); type: functional, Canis lupus familiaris
Canis familiaris [14] = experiment: Diuretic activity in mongrel dog assessed as chloride level in excreted urine at 1 mg/kg, po measured for 6 hrs (reference value: 2 mequivalents); type: functional, Canis lupus familiaris
Canis familiaris [15] = experiment: Diuretic activity in mongrel dog assessed as potassium level in excreted urine at 1 mg/kg, po measured for 6 hrs (reference value: 1 mequivalents); type: functional, Canis lupus familiaris
Canis familiaris [16] = experiment: Diuretic activity in mongrel dog assessed as volume of excreted urine at 1 mg/kg, po measured for 6 hrs (RVb = 180 ml)
Canis familiaris [17] = experiment: Diuretic activity in mongrel dog assessed as potassium level in excreted urine at 5 mg/kg, iv measured between 15 to 45 mins after dosage (reference value: 12 to 70 uequiv/min); type: functional, Canis lupus familiaris; in short: as §1
Canis familiaris [18] = experiment: Diuretic activity in mongrel dog assessed as volume of excreted urine at 5 mg/kg, iv measured between 15 to 45 mins after dosage (reference value: 1 to 5 ml/min); type: functional, Canis lupus familiaris; in short: as §1
Canis familiaris [19] = experiment: Diuretic activity in mongrel dog assessed as chloride level in excreted urine at 5 mg/kg, iv measured between 15 to 45 mins after dosage (reference value: 1 to 65 uequiv/min); type: functional, Canis lupus familiaris; in short: as §1
Canis familiaris [20] = experiment: Diuretic activity in mongrel dog assessed as sodium level in excreted urine at 5 mg/kg, iv measured […] after dosage (reference value: 1 to 91 uequiv/min); type: functional, Canis lupus familiaris; in short: as §1

SMILES: C/C(=C\c1ccc(OCC(=O)O)cc1)[N+](=O)[O-]
- Activity (Canis familiaris [1]): 4 milliequivalent
- Activity (Canis familiaris [2]): 6 milliequivalent
- Activity (Canis familiaris [3]): 2 mL/min
- Activity (Canis familiaris [4]): 378 mL
- Activity (Canis familiaris [5]): 611 uEq/min
- Activity (Canis familiaris [6]): 6 mL/min
- Activity (Canis familiaris [7]): 61 uEq/min
- Activity (Canis familiaris [8]): 12 uEq/min
- Activity (Canis familiaris [9]): 82 uEq/min
- Activity (Canis familiaris [10]): 70 uEq/min
- Activity (Canis familiaris [11]): 2 milliequivalent
- Activity (Canis familiaris [12]): 649 uEq/min

SMILES: CC/C(=C\c1ccc(OCC(=O)O)c(Cl)c1Cl)[N+](=O)[O-]
- Activity (Canis familiaris [13]): 26 milliequivalent
- Activity (Canis familiaris [14]): 28 milliequivalent
- Activity (Canis familiaris [3]): 10 mL/min
- Activity (Canis familiaris [15]): 5 milliequivalent
- Activity (Canis familiaris [7]): 1295 uEq/min
- Activity (Canis familiaris [8]): 89 uEq/min
- Activity (Canis familiaris [16]): 465 mL
- Activity (Canis familiaris [9]): 1174 uEq/min

SMILES: CCCCC/C(=C\c1ccc(OCC(=O)O)c(Cl)c1Cl)[N+](=O)[O-]
- Activity (Canis familiaris [13]): 10 milliequivalent
- Activity (Canis familiaris [14]): 9 milliequivalent
- Activity (Canis familiaris [3]): 3 mL/min
- Activity (Canis familiaris [15]): 3 milliequivalent
- Activity (Canis familiaris [7]): 269 uEq/min
- Activity (Canis familiaris [8]): 56 uEq/min
- Activity (Canis familiaris [16]): 413 mL
- Activity (Canis familiaris [9]): 179 uEq/min

SMILES: CC/C(=C\c1ccc(OCC(=O)O)c(Cl)c1)[N+](=O)[O-]
- Activity (Canis familiaris [3]): 15 mL/min
- Activity (Canis familiaris [7]): 1727 uEq/min
- Activity (Canis familiaris [8]): 131 uEq/min
- Activity (Canis familiaris [9]): 1618 uEq/min

SMILES: C/C(=C\c1ccc(OCC(=O)O)c(Cl)c1)[N+](=O)[O-]
- Activity (Canis familiaris [3]): 8 mL/min
- Activity (Canis familiaris [7]): 766 uEq/min
- Activity (Canis familiaris [8]): 142 uEq/min
- Activity (Canis familiaris [9]): 734 uEq/min

SMILES: CC(=O)/C=C/c1ccc(OCC(=O)O)c(Cl)c1Cl
- Activity (Canis familiaris [17]): 76 uEq/min
- Activity (Canis familiaris [18]): 8 mL/min
- Activity (Canis familiaris [19]): 1080 µequiv/min
- Activity (Canis familiaris [20]): 911 uEq/min

SMILES: CC/C(=C\c1ccc(OC(C)C(=O)O)c(Cl)c1Cl)[N+](=O)[O-] (stereo unspecified)
- Activity (Canis familiaris [3]): 7 mL/min
- Activity (Canis familiaris [7]): 528 uEq/min
- Activity (Canis familiaris [8]): 67 uEq/min
- Activity (Canis familiaris [9]): 490 uEq/min

SMILES: CC/C(=C\c1cccc(OCC(=O)O)c1)[N+](=O)[O-]
- Activity (Canis familiaris [5]): 639 uEq/min
- Activity (Canis familiaris [6]): 7 mL/min
- Activity (Canis familiaris [10]): 76 uEq/min
- Activity (Canis familiaris [12]): 452 uEq/min

SMILES: CC/C(=C\c1ccc(OCC(=O)O)c(C)c1C)[N+](=O)[O-]
- Activity (Canis familiaris [3]): 13 mL/min
- Activity (Canis familiaris [7]): 1650 uEq/min
- Activity (Canis familiaris [8]): 118 uEq/min
- Activity (Canis familiaris [9]): 1583 uEq/min

SMILES: C/C(=C\c1ccc(OCC(=O)O)c2ccccc12)[N+](=O)[O-]
- Activity (Canis familiaris [13]): 33 milliequivalent
- Activity (Canis familiaris [14]): 39 milliequivalent
- Activity (Canis familiaris [3]): 15 mL/min
- Activity (Canis familiaris [15]): 7 milliequivalent
- Activity (Canis familiaris [7]): 1659 uEq/min
- Activity (Canis familiaris [8]): 128 uEq/min
- Activity (Canis familiaris [16]): 538 mL
- Activity (Canis familiaris [9]): 1612 uEq/min

SMILES: CCCC/C(=C\c1ccc(OCC(=O)O)c(Cl)c1Cl)[N+](=O)[O-]
- Activity (Canis familiaris [3]): 4 mL/min
- Activity (Canis familiaris [7]): 364 uEq/min
- Activity (Canis familiaris [8]): 78 uEq/min
- Activity (Canis familiaris [9]): 322 uEq/min

SMILES: C/C(=C\c1cc(Cl)cc(Cl)c1OCC(=O)O)[N+](=O)[O-]
- Activity (Canis familiaris [17]): 25 uEq/min
- Activity (Canis familiaris [18]): 3 mL/min
- Activity (Canis familiaris [19]): 41 uEq/min
- Activity (Canis familiaris [20]): 80 uEq/min

SMILES: CC/C(=C\c1cc(Cl)cc(Cl)c1OCC(=O)O)[N+](=O)[O-]
- Activity (Canis familiaris [5]): 6 uEq/min
- Activity (Canis familiaris [6]): 3 mL/min
- Activity (Canis familiaris [10]): 29 uEq/min
- Activity (Canis familiaris [12]): 71 uEq/min

SMILES: O=C(O)COc1ccc(/C=C/[N+](=O)[O-])cc1Cl
- Activity (Canis familiaris [5]): 146 uEq/min
- Activity (Canis familiaris [6]): 3 mL/min
- Activity (Canis familiaris [10]): 65 uEq/min
- Activity (Canis familiaris [12]): 201 uEq/min
